# In ChEMBL document CHEMBL1141019, “New cyclic tetrapeptides from Nonomuraea sp. TA-0426 that inhibit glycine transporter type 1 (GlyT1)” (Bioorg Med Chem Lett, 2008):
# Residues, ends and D or L forms follow the SMILES beside them.
# Tested on: T98G
# Assay: Inhibition of [3H]glycine uptake in human T98G cells
# Type: functional, cell-based
# Procedure, shortened: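 T98G cells (2 × 10⁴ cells/well) plated, held 24 h at 37 °C in humidified incubator; washed, then exposed at room temperature to 250 nM [³H]-glycine plus test sample for 15 min. Cells washed, lysed in 0.5 M NaOH, radioactivity read by scintillation counting. IC50 from nonlinear regression curve fit; means of two experiments.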
row,Structure (SMILES),IC50
1,CC[C@H](C)[C@@H]1NC(=O)[C@H](Cc2ccccc2)NC(=O)[C@H]([C@@H](C)CC)NC(=O)[C@H]([C@@H](C)CC)NC(=O)[C@H]([C@@H](C)CC)NC(=O)[C@H]([C@@H](C)CC)NC1=O (cyclo(FIIIII)),1.68 µM
2,CN(CC[C@@H](Oc1ccc(-c2ccccc2)cc1)c1ccc(F)cc1)CC(=O)O,0.0048 µM
3,CC[C@H](C)[C@@H]1NC(=O)[C@H](Cc2ccccc2)NC(=O)[C@H]([C@@H](C)CC)NC(=O)[C@H]([C@@H](C)CC)NC(=O)[C@H]([C@@H](C)CC)NC1=O (cyclo(FIIII)),0.655 µM
4,CC[C@H](C)[C@@H]1NC(=O)[C@H](Cc2cn(OC)c3ccccc23)NC(=O)[C@H](CCCCC(C)=O)NC(=O)[C@H]2CCCCN2C1=O,0.0718 µM
5,CC[C@H](C)[C@H](N)C(=O)N[C@H](C(=O)N[C@H](C(=O)N[C@@H](Cc1ccccc1)C(=O)O)[C@@H](C)CC)[C@@H](C)CC (H-IIIF-OH),16.4 µM

# Other lines, results leading:
row,IC50,Structure (SMILES)
1,0.0125 µM,CC[C@H](C)[C@@H]1NC(=O)[C@H](Cc2ccccc2)NC(=O)[C@H]([C@H](CS(=O)(=O)O)C(C)=O)NC(=O)[C@H]([C@@H](C)CC)NC1=O
2,0.0035 µM,CC[C@H](C)[C@@H]1NC(=O)[C@H](Cc2ccccc2)NC(=O)[C@H]([C@H](C)[C@@H](C)O)NC(=O)[C@H]([C@@H](C)CC)NC1=O
3,0.004 µM,CC(C)[C@@H]1NC(=O)[C@H](Cc2ccccc2)NC(=O)[C@H]([C@H](C)[C@@H](C)O)NC(=O)[C@H](C(C)C)NC1=O
4,0.0212 µM,CC[C@H](C)[C@@H]1NC(=O)[C@H](Cc2ccccc2)NC(=O)[C@H]([C@@H](C)CC)NC(=O)[C@H]([C@@H](C)CC)NC1=O (cyclo(FIII))
5,0.0055 µM,CC[C@H](C)[C@@H]1NC(=O)[C@H](Cc2ccccc2)NC(=O)[C@H]([C@H](C)[C@@H](C)O)NC(=O)[C@H](C(C)C)NC1=O
6,0.005 µM,CC[C@H](C)[C@@H]1NC(=O)[C@H](C(C)C)NC(=O)[C@H](Cc2ccccc2)NC(=O)[C@H]([C@H](C)[C@@H](C)O)NC1=O
